# Screening data as filed in PubChem BioAssay.
# TAAR1 antag = human TAAR1 antagonism. Q96RJ0. CHO RD-HGA16 TAAR1, Fluo-8 calcium fluorescence, antagonist. inhibition, % at 3 µM. 360,000 tested, 1.5% active. AID 624466;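 active = inhibition above a per-plate cutoff, the mean inhibition of test compounds on that plate plus 3 SD, cut at about 49% in these data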
#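 Material: CHO RD-HGA16 cells bearing hTAAR1; compound dosing: one-point dosing, 3 µM nominal final; schedule: dye loading 75 min at 37 °C, then 30 min room temperature; measured by: calcium fluorescence with Fluo-8; control set: vehicle and agonist controls; replication: n of 1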
# CHO parental Ca = signal in parental CHO cells, OX1R antagonist counter-screen. parental CHO-K1, ATP-induced calcium, Fluo-8 fluorescence. AID 463079. 330,000 tested, 0.63% active. inhibition, % at 5.6 µM;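 active = inhibition above that plate's mean sample inhibition plus 3 SD, cut at about 26% in these data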
#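 Measured by: calcium-sensitive Fluo-8 fluorescence / Test system: CHO parental line / Controls: ATP-challenged DMSO wells low, unchallenged DMSO wells high / Measure: % inhibition / Compound: single nominal dose of 5.6 µM per compound / Replicates: single well per compound, no replicates / Reagent: ATP as calcium-mobilizing challenge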
# GPR7 antag = human neuropeptides B/W receptor 1 antagonism. P48145. inhibition, % at 4.4 µM. 290,000 tested, 1.1% active. AID 1861. GPR7-expressing cells, fluorescence antagonist assay; in the data active = inhibition above about 16%, passing the limit was not always enough;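 note: cells stimulated with the agonist NPW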
# OX1R antag-1 = blocks the human orexin 1 receptor; O43613; CHO/OX1R cells, Fluo-8 calcium fluorescence, orexin A; inhibition, % at 5 µM; 330,000 tested, 0.43% active; AID 434989;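 active = inhibition above its plate's threshold, mean inhibition of all tested compounds on the plate plus 3 SD, cut at about 37% in these data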
# Target sequence (O43613 whole entry, looked up): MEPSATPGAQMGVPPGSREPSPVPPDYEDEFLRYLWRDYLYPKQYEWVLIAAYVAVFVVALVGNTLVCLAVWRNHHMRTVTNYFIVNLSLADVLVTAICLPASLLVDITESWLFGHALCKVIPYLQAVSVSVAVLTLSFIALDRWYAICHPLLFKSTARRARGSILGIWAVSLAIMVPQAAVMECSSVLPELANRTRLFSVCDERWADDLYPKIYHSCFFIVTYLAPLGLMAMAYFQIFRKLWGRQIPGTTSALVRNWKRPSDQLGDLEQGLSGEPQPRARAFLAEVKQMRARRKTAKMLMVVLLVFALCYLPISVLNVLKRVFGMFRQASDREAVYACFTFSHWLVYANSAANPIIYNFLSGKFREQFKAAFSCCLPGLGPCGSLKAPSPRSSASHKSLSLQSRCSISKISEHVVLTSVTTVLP
# TAAR1 ag = agonists of human TAAR1. CHO RD-HGA16 TAAR1, Fluo-8 calcium fluorescence; vehicle wells 0%, saturating PEA agonist 100%. AID 624467. 360,000 tested, 0.99% active. activation, % at 3 µM. Q96RJ0;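 active = activation above the mean activation of all test compounds in the run plus 3 SD, cut at about 38% in these data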
#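 Test system: RD-HGA16 (CHO) cells co-expressing Gα16 and hTAAR1 | Doses: Single dose, 3 µM | Schedule: 17-24 h seeding, 75 min 37 °C dye, 30 min RT | Evaluation: % activation from peak over basal fluorescence ratio, DMSO-to-PEA scaled | Technique: Kinetic Fluo-8 calcium fluorescence | Benchmarks: Low control DMSO, high control PEA (EC100)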
# OX1R antag-2 = blocks the human orexin 1 receptor. 330,000 tested, 1.8% active. inhibition, % at 6.6 µM. OX1R-expressing cells, FRET antagonist read-out; in the data active = inhibition mostly above about 38%, no sharp cut-off; inactive = mostly below about 40%
# A number is an active result; 0 = inactive; - = not tested or not shown. Sampled rows, rich in hits. Any-hit rate of the full collection: about 4.6%.
SMILES,TAAR1 antag,CHO parental Ca,GPR7 antag,OX1R antag-1,TAAR1 ag,OX1R antag-2
Clc1ccc(CSc2nncn2-c2ccc3c(c2)OCCO3)cc1,0,0,19,0,0,0
CC1(C(=O)NCc2ccc3c(c2)OCO3)CCN1C(=O)CC1CCCC1 (stereo unspecified),0,-,-,-,0,-
Cc1ccccc1C1CC(c2ccccc2)Nc2ncnn21 (stereo unspecified),0,0,0,0,0,0
Cc1csc(=O)n1CCC(=O)OCc1nnc(-c2ccc([N+](=O)[O-])cc2)o1,0,0,-,0,0,49.9
CN(c1ccccc1)S(=O)(=O)c1cccc(C(=O)NNC(=O)c2ccccc2)c1,0,0,0,0,0,45.8
COc1ccc(OC(=O)c2ccc(OC)c(S(=O)(=O)N3CCOCC3)c2)cc1,0,-,0,-,0,-
O=C(NCc1ccccn1)c1ccc([N+](=O)[O-])cc1,0,0,0,0,0,0
O=C(c1ccc([N+](=O)[O-])cc1)N(c1ccccn1)c1ccccn1,0,0,0,0,0,74
COc1ccc(CC(=O)Nc2cccc(S(=O)(=O)N3CCCCCC3)c2)cc1OC,0,49,0,0,0,0
O=C1CN(S(=O)(=O)c2ccc(F)cc2)CC(=O)N1CCc1ccccc1,-,-,0,-,-,-
Cc1ccc(/C=N/N(C)S(=O)(=O)c2ccc(C)cc2)cc1,0,51.1,0,0,0,0
COc1cc(-c2cc(C(=O)NCCc3ccc(S(N)(=O)=O)cc3)c3ccccc3n2)cc(OC)c1OC,0,0,0,0,0,0
COc1ccc(/C=C/C(=O)OCC(=O)c2cc(C)ccc2C)cc1,0,-,-,-,0,-
O=C(OCC(=O)N1CCc2ccccc21)c1ccc([N+](=O)[O-])o1,0,0,-,0,0,0
Cc1ccc(C(C)C)cc1OCC(=O)N1CCN(C(=O)c2ccco2)CC1,0,0,-,0,0,0
COc1cccc(OCc2cc(C(=O)NCc3ccccn3)no2)c1,0,0,0,0,0,0
COC(=O)CCNS(=O)(=O)c1ccc2nsnc2c1,0,0,-,0,0,62.8
COc1cccc(/C=C/C(=O)OCC(=O)c2c[nH]c3ccccc23)c1OC,54.2,0,0,0,0,0
CCCNC(=O)c1cc2c(c(-c3cccc(-c4cc5ccccc5o4)c3)n1)[C@H](CCO)N(C(=O)NC(C)C)C2,50,-,-,-,0,-
Cc1cc(C)n(Cc2ccc(NC(=O)c3ccc(COc4ccccc4Br)cc3)cc2)n1,48.6,0,0,0,0,0
CCc1cc2c(-c3ccccc3)cc(=O)oc2cc1OC(C)C(C)=O (stereo unspecified),50,0,0,0,0,0
COc1cc(OC)cc(C(=O)Nc2ccc3nc4n(c(=O)c3c2)CCCCC4)c1,0,0,0,0,0,0
Cc1ccc(NC(=S)Nc2ccc(-c3nnc4n3CCCCC4)cc2)cc1C,0,-,-,-,0,-
CCCCn1cc(C(=O)c2cc(Br)ccc2O)cc(C#N)c1=O,0,0,0,44,0,0
COc1ccc(CCNc2nc(-c3ccc(O)cc3)cs2)cc1OC,0,58.1,0,61.0,0,32.1
SMILES,TAAR1 antag,CHO parental Ca,GPR7 antag,OX1R antag-1,TAAR1 ag,OX1R antag-2
CC(C)(C)c1ccc(Cn2cnc(-c3ccc([N+](=O)[O-])cc3)c2)cc1,0,42.3,0,0,0,0
CC1=CCC(/C=N\Nc2nnc3c(n2)[nH]c2ccccc23)CC1 (stereo unspecified),-,0,0,0,-,55.4
Cc1ccc(C(=O)Nc2ccc(Cc3ccncc3)cc2)cc1[N+](=O)[O-],60,0,0,0,0,0
Cc1ccc(S(=O)(=O)N2CCN(CC(=O)NCC3(N4CCOCC4)CCCCC3)CC2)cc1,0,-,-,-,0,-
COc1cc(C(=O)NC(=S)N(CCc2ccccc2)CCc2ccccc2)cc(OC)c1OC,53,0,0,0,0,0
FC(F)(F)c1cc(C(F)(F)F)c2ccc(N3CCN(c4ccc(Cl)cc4)CC3)nc2n1,0,0,0,0,0,0
O=C(CCN1C(=O)C2CC=CCC2C1=O)Nc1nc(-c2ccc(F)c(F)c2)cs1 (stereo unspecified),60,0,-,0,0,0
O=C(CNC(=O)Cc1ccccc1)N=Nc1c(O)[nH]c2ccccc12,0,0,0,0,0,45
CCOC(=O)CCn1cnc2ccc([N+](=O)[O-])cc2c1=O,0,0,0,0,0,0
O=S(=O)(c1ccccc1)N1CCCc2nc(-c3ccccc3)ccc21,0,-,-,-,0,-
COc1ccccc1N(Cc1ccccc1)S(=O)(=O)c1cccc(C(=O)Nc2ccc(C(C)=O)cc2)c1,0,0,0,0,0,0
CCN(CC)c1nc(C=Cc2ccc(N(C)C)cc2)c2nccnc2n1,62,-,-,-,61,-
O=C(N1CCOCC1)C1(c2ccc(Cl)cc2)CCCC1,0,0,0,0,0,0
CC(C)CSc1nnc2c(n1)[nH]c1ccccc12,0,0,0,0,0,0
O=C1NC(=O)C(Cc2cccc(Oc3ccccc3)c2)S1 (stereo unspecified),0,0,0,0,0,44
CC(=O)NCCNc1nc(NCC2CC2)nc2cc(-c3ccccc3)sc12,0,-,-,-,0,-
CC(=O)N1Cc2cc(C(=O)NCC(F)(F)F)nc(-c3cccc(-c4cc5ccccc5o4)c3)c2[C@@H]1CCO,0,-,-,-,0,-
CCOc1cc(/C=C2\CCC/C(=C\c3cc(Cl)c(O)c(OCC)c3)C2=O)cc(Cl)c1O,56,0,0,0,0,75
O=C(OCc1cn([C@@H]2CN(C(=O)C3CCCCC3)[C@@H](c3ccc(Cl)cc3)C[C@H]2O)nn1)c1ccccc1,0,-,-,-,0,-
CSCCC(NC(=O)COc1ccccc1)C(=O)N(C)Cc1c(F)cccc1Cl (stereo unspecified),52,-,-,-,0,-
N#Cc1ccccc1NC(=O)COC(=O)CN1C(=O)C2CCCCC2C1=O (stereo unspecified),0,0,-,0,0,0
Cc1cccc2cc(CN(CC3CCCO3)S(=O)(=O)c3ccccc3)c(=O)[nH]c12 (stereo unspecified),49,0,0,0,0,0
COC(=O)c1ccc(Cn2c(C)c(C(=O)Nc3cccc(Oc4ccccc4)c3)sc2=O)o1,49,-,-,-,0,-
Cc1ccc2nc3c(cc(C(=O)NCC4CCCO4)c(=N)n3C3CCCC3)c(=O)n2c1 (stereo unspecified),0,0,0,0,0,58
COc1ccccc1CNC(=O)C(NS(=O)(=O)c1cccc2nsnc12)C(C)C (stereo unspecified),0,0,0,0,0,76
CCC(=O)N1CCN(c2ccc(NC(=O)COc3ccc(C)cc3C)cc2)CC1,0,0,0,0,0,0
COc1ccc(N2CCN(C(c3cccc(OC)c3OC)c3nnnn3C3CCCC3)CC2)cc1 (stereo unspecified),0,0,21,0,0,0
